2 compounds from ChEMBL document CHEMBL4316593 (Eur J Med Chem, 2019) can be followed below.

Activity calls are given as the source filed them. No cut-off for these calls is given here.

This assay relates to U-87 MG. Briefly: Cytotoxicity against human U87 cells assessed as reduction in cell proliferation at 100 uM measured after 48 hrs by trypan blue dye-based cell counting analysis. It counts as functional. The settings on record: U-87MG ATCC. In short, it runs like this:
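Trypan blue viability assay. U87 (MEM, 10% FBS) or LN229 (DMEM, 5% FBS) cells were treated for 48hrs. Screening used 100 μM; the dose-response used 100, 75, 50, 25 and 10 μM. Cells were pelleted at 1200 rpm and live/dead cells counted by automated counter. Mortality % was taken relative to the DMSO control, and IC₅₀ derived from the dose-response curve. Cisplatin served as positive control.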

For the compound `CC(=O)/C(=N\Nc1ccc([N+](=O)[O-])cc1O)C(=O)c1ccccc1`, the result was Active. Consider `CC(=O)/C(=N\Nc1cc(S(=O)(=O)O)cc(S(=O)(=O)O)c1O)C(=O)c1ccccc1`, for which the outcome was inactive.
